High-throughput results from PubChem BioAssay.
This is a sample that favours compounds with a hit; in the whole collection about 4% have one here.
CHOP inh: inhibitors of CHOP induction in ER stress response. inhibition, % at 10 µM. 220,000 tested, 3.8% active. CHO-K1 CHOP-promoter luciferase, tunicamycin-induced, 15-18 h;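 active = compounds that reduced the stress-induced luciferase reporter signal by more than about 70% of percent inhibition, limit read from the data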
Hsp70 act: transcriptional activators of Hsp70 | HeLa Hsp70 promoter luciferase reporter, luminescence; scaled: vehicle 0, proteasome-inhibitor control 100% | activation, % at 10 µM | 200,000 tested, 0.04% active | AID 1203;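 active = activation above the mean across all tested compounds plus 3 SD, cutoff set per campaign, cut at about 5.5% in these data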
MDM2 E3 inh: blocks human Mdm2 ubiquitin ligase activity; signal enhancement, % at 5 µM; cell-based MDM2 ubiquitination luciferase reporter, 2 h; 0 = plate control, 100 = twice control, blank-subtracted; 210,000 tested, 0.11% active;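 active = signal enhancement of 30% or more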;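 also: luminescence tracks abundance of the self-degrading MDM2-luciferase fusion protein; higher signal means inhibition of MDM2 E3 ligase activity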
Target sequence (Q00987 whole entry, looked up, the tested form may be a part): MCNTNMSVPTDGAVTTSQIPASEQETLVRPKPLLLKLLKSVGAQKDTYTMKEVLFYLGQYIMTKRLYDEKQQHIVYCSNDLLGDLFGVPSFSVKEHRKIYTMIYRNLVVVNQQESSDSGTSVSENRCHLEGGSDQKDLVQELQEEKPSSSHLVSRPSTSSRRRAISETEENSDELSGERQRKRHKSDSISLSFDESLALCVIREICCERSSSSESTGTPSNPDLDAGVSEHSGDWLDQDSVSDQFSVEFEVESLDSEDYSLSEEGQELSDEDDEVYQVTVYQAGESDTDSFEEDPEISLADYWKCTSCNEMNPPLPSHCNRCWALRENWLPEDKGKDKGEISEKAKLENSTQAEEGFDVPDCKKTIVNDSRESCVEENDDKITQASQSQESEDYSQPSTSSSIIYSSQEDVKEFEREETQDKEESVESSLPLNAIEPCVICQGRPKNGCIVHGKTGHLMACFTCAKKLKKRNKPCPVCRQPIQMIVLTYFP
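Buffer or medium: Cells held in DMEM | Assay system: Stable mammalian line carrying autodegrading MDM2–luciferase fusion reporter | Quantity: 2000 cells/well | Times: 4 h settle plus 2 h compound, 37 °C | Doses: One concentration, 5 µM, with 0.2% DMSO | Technique: Luminescence with SteadyLite reagent, 15 min at room temperature | Benchmarks: Plate controls and plate blanks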
S1P3 antagonist: S1P3 (human) receptor antagonism | inhibition, % at 4.98 µM | CHO S1P3 NFAT-BLA reporter, FRET fluorescence, antagonist mode | 170,000 tested, 0.27% active;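 active = inhibition above the plate cutoff, the mean inhibition of test wells on that plate plus 3 SD, cut at about 28% in these data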;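 also: cells challenged with S1P at its EC80 of 0.8 µM; blue over green emission ratio from cleaved BLA substrate after 4 h stimulation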
Large screens that a line does not name were inactive.

OC(CCN1CCC2(CC1)OCCO2)C(F)(F)F (configuration not stated)	none
CCN1CCN(C(=O)CSc2nc(N)cc(N)n2)CC1	none
O=C(Cn1c(=O)sc2ccccc21)NCc1ccccn1	CHOP inh 74.5
O=C(c1cccc(S(=O)(=O)N2CCCCC2)c1)N1CCc2ccccc21	none
COc1ccc(S(=O)(=O)NCCSc2ccc(C)cc2)cc1OC	none
COc1ccc(-c2nn(-c3ccccc3)cc2CO)cc1	none (no result: S1P3 antagonist)
CCn1c2c(c3cc(Cl)ccc31)CCCC2=O	CHOP inh 76
COCCn1c(=NC(=O)c2ccc3c(c2)OCCO3)sc2cc(S(N)(=O)=O)ccc21	none (no result: MDM2 E3 inh)
Cc1ccc(/C=N\NC(=O)CCc2n[nH]c(=O)[nH]c2=O)o1	none
CCCC1=C(C(=O)OCC)C(c2ccc(OC)c(C)c2OC)C(C#N)=C(N)O1 (configuration not stated)	CHOP inh 71.6
Cc1cnnn1-c1ccc(C(=O)CCl)cc1	CHOP inh 91.6 (no result: S1P3 antagonist)
COc1cc(NC(=O)N2CCNC2=O)cc(C(=O)Nc2cccc(C(F)(F)F)c2)c1	CHOP inh 74 (no result: Hsp70 act, S1P3 antagonist)
N#C/C(C(=O)N1CCOCC1)=c1/s/c(=C\c2ccccn2)c(=O)n1-c1ccccc1	none
O=C(/C=C/c1ccc(Br)cc1)NC(=S)NNC(=O)c1ccco1	CHOP inh 76.5 (no result: S1P3 antagonist)
O=C(CC1c2ccccc2Oc2ccccc21)N1CCN(c2ccccn2)CC1	none
O=C(Nc1ccccc1Cc1ccccc1)c1ccccc1NS(=O)(=O)c1ccc(Cl)s1	CHOP inh 71
COc1ccc(OCC(=O)O/N=C(\N)Cc2ccc(Cl)cc2)cc1	none (no result: S1P3 antagonist)
O=C(Nc1ccc(-c2cc3ccccc3oc2=O)c(Cl)c1)c1cccnc1	none (no result: S1P3 antagonist)
CCOC(=O)C(=CNc1cc(C)ccc1C)C(=O)OCC	CHOP inh 88 (no result: S1P3 antagonist)
CC(=NCCc1c(C)[nH]c2ccc(OC(F)(F)F)cc12)C1=C(O)CC(c2ccccc2)CC1=O (configuration not stated)	CHOP inh 72
Cc1ccc(C)c(N2CCN(C(=O)C3CCN(c4nc(C)cc(C)n4)CC3)CC2)c1	CHOP inh 87.9
CC(C)CNC(=O)C(=O)NNC(=O)c1ccco1	none
CN(CC(=O)NCCC1=CCCCC1)S(=O)(=O)c1ccc2c(c1)CCC(=O)N2	none
CCOP(=O)(OCC)c1nc(-c2cccc3ccccc23)oc1NCc1ccc(OC)cc1	none
O=C(COC(=O)Cn1cnc2ccccc2c1=O)Nc1ccccc1Sc1ccc(Cl)cc1	none
O=[N+]([O-])c1nn(-c2ccc3c(c2)OCCO3)n(O)c1=NC1CCCCC1	CHOP inh 86.9 (no result: S1P3 antagonist)
O=C(CSc1nc2[nH]ncc2c(=O)n1-c1ccccc1Br)NCc1ccco1	S1P3 antagonist 83
Cc1ccc(NC(=O)Cn2c(=O)oc3cc(S(=O)(=O)N4CCC(C)CC4)ccc32)cc1C	CHOP inh 73.9 (no result: S1P3 antagonist)
CCOC(=O)C1=C(O)/C(=C/c2ccc(C)o2)SC1=NC(=O)c1ccccc1C	none (no result: CHOP inh, MDM2 E3 inh, S1P3 antagonist)
CCOc1ccc(-c2cc(CCCC(=O)N3CCN(c4ccc(OC)cc4)CC3)no2)cc1	CHOP inh 94.1
CC1(C)CC(=O)C=C(NC2=CC3OC(c4ccccc4)OCC3OC2=O)C1 (configuration not stated)	CHOP inh 103
CCOC(=O)c1[nH]c(C)c(CN(C(C)=O)c2ccc(OCC)cc2)c1C	none
Cc1ccc(C(C(=O)NC2CCCC2)N2CCc3ccccc32)cc1 (configuration not stated)	CHOP inh 79 (no result: S1P3 antagonist)
Cc1cc(C)cc(-n2nnnc2SCC(=O)Nc2nc(-c3ccc(F)cc3)cs2)c1	CHOP inh 89 (no result: S1P3 antagonist)
O=C1N=C(N2CCN(c3ccccc3)CC2)S/C1=C\c1cn[nH]c1-c1ccccc1	none
CCOC(=O)c1c(C2CC2)csc1NC(=O)COC(=O)c1cc(OC)c(OC)cc1[N+](=O)[O-]	none
CC1(C)C=Cc2c(c3c(c4c(=O)c(-c5ccc(O)cc5)coc24)OC(C)(C)CC3)O1	CHOP inh 92.0
CCOc1ccc(C2Oc3nc(SC)nnc3-c3ccccc3N2C(C)=O)cc1OC (configuration not stated)	S1P3 antagonist 55
O=C(COC(=O)/C(=C/c1cccs1)c1cccs1)NC(c1ccccc1)c1ccccc1	none
Cc1cccc(OCC(=O)Nc2ccc3c(C)cc(=O)oc3c2)c1	CHOP inh 92 (no result: MDM2 E3 inh)
CCSc1nc(-c2cccnc2)ccc1C#N	none
Cc1nnc(SCC(=O)Nc2ccc3c(c2)OCO3)n(N)c1=O	none
O=C(NNC(=O)c1ccc(Cl)cc1Cl)Nc1ccccc1	none
O=C1c2ccccc2C(=O)N1/N=C/c1ccc(O)c(O)c1	CHOP inh 70
O=C(O/N=C1\C(=O)N(c2ccccc2)c2ccccc21)C1CC1	CHOP inh 73
CC(N)C1CCC(C(=O)Nc2ccncc2)CC1 (configuration not stated)	none (no result: Hsp70 act, MDM2 E3 inh, S1P3 antagonist)
O=C(O)CC1CCC(=C(Cl)Cl)C1 (configuration not stated)	CHOP inh 79.0
Cc1ccc2[nH]c3c(N4CCc5ccccc5C4)ncnc3c2c1	CHOP inh 74.0 (no result: S1P3 antagonist)
NS(=O)(=O)c1ccc(NC(=O)COC(=O)c2cn(-c3ccccc3)nc2-c2ccc(F)cc2)cc1	CHOP inh 78.1
CCOC(=O)c1oc2cc(C)cc(C)c2c1C	none (no result: Hsp70 act)
COc1ccc(NC(=O)c2cc(-c3cc(C)ccc3O)n[nH]2)cc1Cl	CHOP inh 78
COc1ccc(-c2nn(-c3ccccc3)cc2/C=C/C(=O)N2CCN(c3ccccn3)CC2)cc1	none
CCC(Sc1nc2c(c(=O)[nH]1)CCC2)C(=O)Nc1cccc(OC)c1 (configuration not stated)	none
Cc1ccc(C)c(N(C(=O)Cn2nnc3ccccc32)C(C(=O)NC(C)(C)C)c2ccsc2)c1 (configuration not stated)	CHOP inh 71 (no result: S1P3 antagonist)
CSc1ccc(S(=O)(=O)NCCCOC(C)C)cc1	none
Cc1ccc([N+](=O)[O-])cc1-c1[nH]c(-c2ccc(O)c(O)c2)nc1-c1ccccc1	none (no result: S1P3 antagonist)
COc1ccc(/C=N/NS(=O)(=O)c2ccc(C)cc2)cc1OC(=O)c1ccccc1	none (no result: S1P3 antagonist)
COc1cccc(C(=O)CC(=O)C(=O)Nc2cc(Cl)c(OC)cc2OC)c1	none
CCCCc1ccc(-c2nc(NC(=O)C3C4CCC(O4)C3C(=O)O)sc2C)cc1 (configuration not stated)	none (no result: S1P3 antagonist)
O=C(/C=C/c1ccc(Cl)cc1Cl)N(Cc1ccc(Cl)cc1)C1CCS(=O)(=O)C1 (configuration not stated)	CHOP inh 79.2
C/C(=N/NC(=O)CNC(=O)COc1ccccc1)c1ccco1	none (no result: MDM2 E3 inh)
CC(C)(C)C1CCC(=NNc2ccc(S(N)(=O)=O)cc2[N+](=O)[O-])CC1 (configuration not stated)	CHOP inh 83.5
CCOc1ccc(N2C(=O)CC(SC(=NC)Nc3ccc(F)cc3)C2=O)cc1 (configuration not stated)	none (no result: MDM2 E3 inh, S1P3 antagonist)
Cc1cc(NC(=O)CSc2nc3ccccc3c(=O)n2Cc2ccc(F)cc2)no1	CHOP inh 78
CCOC(=O)c1ccc(Nc2nc(-c3cccnc3)nc3ccccc23)cc1	CHOP inh 92.8 (no result: S1P3 antagonist)
CCc1ccc(-c2nc(CN3CCC(C(=O)N4CCN(c5ccccc5)CC4)CC3)c(C)o2)cc1	CHOP inh 98
CCCNC(=O)c1ccccc1NC(=O)c1ccc(CSc2ccccc2)cc1	none (no result: S1P3 antagonist)
